Compound activity: PubChem, several laboratories
PfM18AAP inh-1 – blocks P. falciparum M18 aspartyl aminopeptidase. recombinant PfM18AAP, H-Glu-NHMec fluorogenic cleavage. inhibition, % at 7.35 µM. 290,000 compounds, 1.2% hits;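 active = inhibition above the campaign mean inhibition over all tested compounds plus 3 SD, cut at about 28% in these data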
PfG6PD inh – PfG6PD (Plasmodium falciparum) enzyme inhibition. 350,000 compounds, 0.78% hits. inhibition, % at 20 µM. PfGluPho enzyme, NADPH resazurin-diaphorase fluorescence;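 active = inhibition reaching at least a set limit at 20 µM in the primary screen, cut at about 59% in these data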
Neddylation inh – cullin neddylation inhibition; TR-FRET cullin neddylation, biochemical; P61081+Q13564; 360,000 compounds, 0.58% hits; inhibition, % at 25 µM; in the data active = inhibition above about 36%
Target sequence (P61081 whole entry, looked up): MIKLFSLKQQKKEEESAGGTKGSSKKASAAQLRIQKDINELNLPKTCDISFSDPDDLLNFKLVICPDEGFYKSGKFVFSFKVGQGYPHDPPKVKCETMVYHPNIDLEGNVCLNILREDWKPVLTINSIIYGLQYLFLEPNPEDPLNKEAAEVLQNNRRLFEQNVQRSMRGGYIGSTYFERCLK
Target sequence (Q13564 whole entry, looked up): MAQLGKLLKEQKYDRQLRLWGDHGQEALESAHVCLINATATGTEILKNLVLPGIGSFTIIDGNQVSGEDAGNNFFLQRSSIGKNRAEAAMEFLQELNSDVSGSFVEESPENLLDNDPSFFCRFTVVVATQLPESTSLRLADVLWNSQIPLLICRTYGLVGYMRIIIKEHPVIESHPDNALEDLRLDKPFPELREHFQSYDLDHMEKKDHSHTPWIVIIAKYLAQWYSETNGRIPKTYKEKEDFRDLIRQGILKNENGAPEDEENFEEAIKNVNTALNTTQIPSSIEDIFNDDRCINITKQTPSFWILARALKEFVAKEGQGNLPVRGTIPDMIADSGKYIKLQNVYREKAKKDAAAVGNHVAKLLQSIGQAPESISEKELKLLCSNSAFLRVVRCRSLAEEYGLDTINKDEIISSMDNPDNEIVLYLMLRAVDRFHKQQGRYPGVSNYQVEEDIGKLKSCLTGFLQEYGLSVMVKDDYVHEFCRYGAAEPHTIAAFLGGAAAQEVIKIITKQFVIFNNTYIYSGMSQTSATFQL
HKDC1 inh – HKDC1 (human) hexokinase inhibition; recombinant HKDC1, G6PDH/diaphorase resazurin coupled fluorescence; inhibition, % at 20 µM; AID 493160; 340,000 compounds, 0.16% hits;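 active = inhibition above about 35% when tested at 20 µM, limit read from the data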
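Test system: HK5 enzyme. Quantity: 5 µg/mL HK5 final. Reagent: glucose and ATP substrates. Schedule: 90 min reaction incubation at room temperature, dark. Technique: resazurin-to-resorufin fluorescence via G6PDH and diaphorase coupling, 525/613 nm. Control set: DMSO wells with and without enzyme mix.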
PfM18AAP inh-2 – confirmation of Plasmodium falciparum M18 aspartyl aminopeptidase inhibitors; shares compounds with PfM18AAP inh-1; recombinant PfM18AAP, H-Glu-NHMec fluorogenic cleavage; inhibition, % at 7.35 µM; 2,400 compounds, 28% hits; AID 2170;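 active = mean inhibition over replicate wells above the hit cutoff set for the earlier primary screen, cut at about 29% in these data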
CTSL1 confirm – counter-screen for PFM18AAP inhibitors: confirmation of human cathepsin L inhibitors. purified cathepsin L1, Z-Leu-Arg-MCA fluorescence. shares compounds with PfM18AAP inh-1. 2,400 tested, under 10 active. inhibition, % at 5.96 µM;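 active = average inhibition across replicates above the hit cutoff set in the earlier primary screen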
Each line names hits and unclear results; the compound was inactive in the other large screens (follow-up assays come after a bar, where shown). A selection: hits, their analogues and other compounds. The true share with any hit is near 2.2%.

NS(=O)(=O)c1cccnc1Nc1ccc(Cl)c(Cl)c1	none
O=C(CS(=O)(=O)c1ccc(Cl)cc1)NCc1ccccc1	none
COc1cccc(NC(=O)c2sc3ncn(CC(=O)N4CCN(c5ccccn5)CC4)c(=O)c3c2C)c1	none
CCN1CCN(C(=S)c2ccc(Br)cc2)CC1	PfM18AAP inh-1 40 | PfM18AAP inh-2 inactive | CTSL1 confirm inactive
CC(C)(C)Cc1nnc(NC(=O)CSc2ccccc2)s1	PfM18AAP inh-1 39.6 | PfM18AAP inh-2 inactive | CTSL1 confirm inactive
Cc1scc(C(=O)Nn2cnnc2)c1-c1ccccc1	PfM18AAP inh-1 64 | PfM18AAP inh-2 60 | CTSL1 confirm inactive
Cc1cccc(NC(=O)NNC(=O)c2cc3occc3[nH]2)c1C	PfM18AAP inh-1 46.1 | PfM18AAP inh-2 inactive | CTSL1 confirm inactive
CC1CCc2c(sc(NC(=O)CCC(=O)O)c2C(=O)NC2CC2)C1 (stereo unspecified)	PfM18AAP inh-1 41 | PfM18AAP inh-2 inactive | CTSL1 confirm inactive
O=C(Cn1nc(-c2ccco2)ccc1=O)Nc1cc(C(F)(F)F)ccc1Cl	none (not shown: Neddylation inh)
CCN(CCCNC(=O)C1CCC(=O)N1Cc1ccccc1Cl)c1cccc(C)c1 (stereo unspecified)	PfM18AAP inh-1 36.8 | PfM18AAP inh-2 inactive | CTSL1 confirm inactive
Oc1ccc(C(=S)N2CCN(Cc3ccccc3)CC2)cc1	PfM18AAP inh-1 54 | PfM18AAP inh-2 inactive | CTSL1 confirm inactive
Cc1cc(C(=O)Nn2cnnc2)cs1	none
Cc1cccc(N2CC(C(=O)Nc3ccc(N4CCOCC4)cc3)CC2=O)c1C (stereo unspecified)	none (no result: PfM18AAP inh-1)
C/C(CC(=O)Nc1ccccc1C#N)=N\NC(=O)c1ccncc1	PfM18AAP inh-1 36.9 | PfM18AAP inh-2 inactive | CTSL1 confirm inactive
CCN(CCCNC(=O)C1CCC(=O)N1Cc1ccc(C)cc1)c1cccc(C)c1 (stereo unspecified)	PfM18AAP inh-1 54.0 | PfM18AAP inh-2 inactive | CTSL1 confirm inactive
NCC(O)c1ccc(O)c(O)c1 (stereo unspecified)	none (no result: PfM18AAP inh-1)
S=C(Nc1ccccc1)N1CCOCC1	none
Cc1nc(/C(=N/O)C(N)=O)cs1	PfM18AAP inh-1 47.6 | PfM18AAP inh-2 38.0 | CTSL1 confirm inactive
CC(C)CC1C(=O)N(Cc2cn(CCC3OCCO3)nn2)CCS(=O)(=O)N1Cc1ccc(-c2ccc(Cl)c(Cl)c2)cc1 (stereo unspecified)	none (no result: PfM18AAP inh-1, HKDC1 inh)
Cc1cccnc1Nc1nc(-c2ccc(F)cc2)cs1	none
COC(C(=O)Nc1ccnn1C1CCN(Cc2nccs2)CC1)c1ccccc1 (stereo unspecified)	none
CC(=O)c1cc2c(cc1NC(=O)CCc1c(C)nc3ncnn3c1C)OCO2	none (no result: PfM18AAP inh-1)
C=CCNS(=O)(=O)c1cc2c3c(c1)CCN3C(=O)CC2	none
Cc1ccccc1/C=N/N=C1/NC(=O)CCS1	PfM18AAP inh-1 65 | PfM18AAP inh-2 inactive | CTSL1 confirm inactive
Cc1ccc(OCc2nnc(NC(=O)c3ccco3)s2)cc1	none
NNC(=O)c1cc(O)c(O)c(O)c1	PfM18AAP inh-1 65.4 | PfM18AAP inh-2 44.3 | CTSL1 confirm inactive
NNc1nc2cc3c(cc2s1)OCCO3	PfM18AAP inh-1 51.9 | PfM18AAP inh-2 inactive | CTSL1 confirm inactive
O=C(CSc1n[nH]c(-c2cccnc2)n1)Nc1ccccc1[N+](=O)[O-]	none
OC(CNCCc1ccc(Cl)cc1)COc1cc(Cl)ccc1Cl (stereo unspecified)	none
O=C(NCc1c[nH]c2ccccc12)c1ccccc1	none (no result: PfM18AAP inh-1)
COc1ccc(-c2cc3nc(NCC4CCCCC4)n(C)c(=O)c3s2)cc1OC	none (no result: PfM18AAP inh-1, PfG6PD inh, HKDC1 inh)
Cc1ccc(Cn2c(SCCN3CCCCC3)nc3c2c(=O)[nH]c(=O)n3C)cc1	PfM18AAP inh-1 38 | PfM18AAP inh-2 inactive | CTSL1 confirm inactive
CC(Sc1cccc[n+]1[O-])C(=O)NC1CCCCC1C (stereo unspecified)	none (no result: PfM18AAP inh-1)
CC(C)Nc1nc(NC(C)C)nc(N(C)N)n1	PfM18AAP inh-1 48.4 | PfM18AAP inh-2 39.7 | CTSL1 confirm inactive
O=C1C2Sc3[nH]c(=O)sc3C(c3ccccc3)C2C(=O)N1c1ccc(Cl)cc1 (stereo unspecified)	PfM18AAP inh-1 36.1 | PfM18AAP inh-2 inactive | CTSL1 confirm inactive
Cc1nn(-c2ccc(F)cc2)c2nc(N)c(C#N)c(-c3ccc(O)c(O)c3)c12	PfM18AAP inh-1 69 | PfM18AAP inh-2 48 | CTSL1 confirm inactive
N#CC1=C(N)NC(=S)C(C(N)=O)C1c1ccccc1F (stereo unspecified)	PfM18AAP inh-1 46.5 | PfM18AAP inh-2 29.7 | CTSL1 confirm inactive
COc1cccc(Nc2nc(-c3ccc(O)cc3)cs2)c1	PfM18AAP inh-1 43 | PfM18AAP inh-2 34 | CTSL1 confirm inactive
Cc1ccc(S(=O)(=O)Nc2ccc(O)c3ncccc23)cc1	PfM18AAP inh-1 39.5 | PfM18AAP inh-2 inactive | CTSL1 confirm inactive
O=C(c1cnn(C(=O)COc2ccccc2F)c1)c1cc(F)ccc1O	PfM18AAP inh-1 43.3 | PfM18AAP inh-2 inactive | CTSL1 confirm inactive
CC(C)CNC(=O)c1ccc(-c2ccc(F)c(F)c2)c2ccoc12	none (no result: PfM18AAP inh-1, PfG6PD inh, HKDC1 inh)
O=C(CSc1ncn[nH]1)CSc1ncn[nH]1	PfM18AAP inh-1 48 | PfM18AAP inh-2 inactive | CTSL1 confirm inactive
Cc1nn(-c2ccccc2)c2nc(N)c(C#N)c(-c3ccc(O)c(O)c3)c12	PfM18AAP inh-1 70 | PfM18AAP inh-2 48 | CTSL1 confirm inactive
O=C(N/N=C/c1ccc(O)c(O)c1)c1cccc(S(=O)(=O)N2CCCCC2)c1	PfM18AAP inh-1 56 | PfM18AAP inh-2 51 | CTSL1 confirm inactive
Cc1cc(N/N=C/c2ccccc2O)nc(-c2ccccc2O)n1	PfM18AAP inh-1 41.9 | PfM18AAP inh-2 39.6 | CTSL1 confirm inactive
Cc1ccc(S(=O)(=O)Nc2ccc(N3CCOCC3)cc2)cc1	none
COc1cccc2cc(C(=O)Nc3ccccc3C)/c(=N/O)oc12	PfM18AAP inh-1 48.6 | PfM18AAP inh-2 inactive | CTSL1 confirm inactive
O=C(Cc1ccccc1)NN=C1CCCC1	none (no result: PfM18AAP inh-1)
COc1ccccc1-n1cnnc1SCC(=O)N1CCOCC1	none
CCc1nnc(NC(=O)CSc2nnc(CSc3nc(C)cc(C)n3)o2)s1	PfM18AAP inh-1 36.2 | PfM18AAP inh-2 inactive | CTSL1 confirm inactive
COc1ccccc1C(=O)N1CCN(CCNC(=O)C(=O)Nc2ccc(Br)c(C)c2)CC1	none
CCOc1cc2[nH]c(=S)n(CCCC(=O)NCc3ccccn3)c(=O)c2cc1OCC	none
CN(C(=S)Nc1ccccc1)c1ccccc1	none
O=C(/C=C/c1ccccc1)n1cnnc1SC/C=C/c1ccccc1	PfM18AAP inh-1 41.4 | PfM18AAP inh-2 inactive | CTSL1 confirm inactive
CCOc1cc(/C=N/NC(N)=O)ccc1OC(=O)c1ccc(C)cc1	none (no result: PfG6PD inh, Neddylation inh, HKDC1 inh)
Cc1ccc(C(=O)Nn2cnnc2)c(Cl)c1	PfM18AAP inh-1 49 | PfM18AAP inh-2 42 | CTSL1 confirm inactive
Cc1nn(C)c(C(=O)N/N=C/c2ccncc2)c1Cl	none
CC1=C([N+](=O)[O-])C(c2ccc(O)c(O)c2)NC(=O)N1 (stereo unspecified)	PfM18AAP inh-1 84 | PfM18AAP inh-2 81 | CTSL1 confirm inactive
CCN1C[C@@H]2[C@@H]3C(=O)N(Cc4ccccc4)C(=O)[C@@H]3[C@](C)(C1=O)N2C(=O)c1ccc(F)cc1	none (no result: PfM18AAP inh-1)
